A selection: hits, their analogues and other compounds. The true share with any hit is near 0.95%.
HKDC1 inh: HKDC1 hexokinase inhibitors, primary screen, biochemical, fluorescence, uHTS; Q2TB90; recombinant HKDC1, G6PDH/diaphorase resazurin coupled fluorescence; inhibition, % at 20 µM; actives 0.16% (n = 340,000);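 active = inhibition above about 35% when tested at 20 µM, limit read from the data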
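Material – in-house recombinant HK5 (HKDC1) enzyme · Quantity – HKDC1 at 5 µg/mL · Buffer or medium – pH 8.0 Tris buffer with 10 mM MgCl2 · Reagent – glucose with 1 mM ATP · Dosing – single 20 µM dose · Times – reaction time 90 min, room temperature, protected from light · Technique – resorufin fluorescence at 613 nm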
Diaph inh CS: diaphorase inhibitors and chemical oxidizers, primary screen, counter-screen for diaphorase-coupled primary assays, biochemical, uHTS, resorufin fluorescence; AID 1217, 2008; actives 0.69% (n = 190,000); inhibition, % at 20 µM; diaphorase resazurin-to-resorufin fluorescence, NADH, 16 min; bacterial (C. kluyveri) enzyme, not human;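 active = primary screen inhibition at 20 µM above a set limit, cut at about 50% in these data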
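System: Bacterial diaphorase enzyme (C. kluyveri) | Incubation: 16-min room-temperature incubation before reading | Benchmarks: No-NADH positive control and DMSO neutral control | Measured by: Resorufin fluorescence 544/590 nm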
p97 inhibitor: inhibitors of human p97 ATPase, primary screen, biochemical; Transitional endoplasmic reticulum ATPase (Homo sapiens), P55072; recombinant p97 ATPase, Kinase-Glo ATP luminescence, 3 h; inhibition, % at 8 µM; actives 0.42% (n = 220,000); in the data active = inhibition above about 15%
G6PDH CS: L. mesenteroides G6PDH inhibitors, counter-screen for G6PDH-coupled screening assays, biochemical, Leuconostoc mesenteroides enzyme. glucose-6-phosphate dehydrogenase [Leuconostoc mesenteroides]. Purified L. mesenteroides G6PDH, diaphorase/resazurin coupled fluorescence, 45 min. inhibition, % at 5 µM. actives 0.12% (n = 200,000). AID 1020, 2008; in the data active = inhibition above about 50%
UBC9 SUMO inh: inhibitors of in vitro SUMOylation cascade, primary screen, biochemical, HTRF, uHTS. SUMO-conjugating enzyme UBC9 (Homo sapiens), P63279. HTRF SUMOylation assay, SAE1/SAE2 + UBC9. inhibition, % at 35 µM. actives 0.36% (n = 290,000). AID 2006, 2009; in the data active = inhibition above about 50%, passing the limit was not always enough
Target sequence (P63279 whole entry, looked up): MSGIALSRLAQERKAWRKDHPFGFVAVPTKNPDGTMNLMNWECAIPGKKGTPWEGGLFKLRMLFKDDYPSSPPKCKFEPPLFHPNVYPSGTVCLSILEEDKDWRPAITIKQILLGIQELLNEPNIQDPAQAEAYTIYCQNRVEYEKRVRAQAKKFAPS
Of the large screens only hits and unclear results are named; the others gave an inactive call.

C=CCN=c1scc(-c2ccco2)n1/N=C/c1ccc(O)c(O)c1O	none (no result: Diaph inh CS, G6PDH CS)
CC(=O)N(C)C1=C(N2CCOCC2)C(=O)c2ccccc2C1=O	G6PDH CS 55.2
Cc1ccccc1N=Nc1ccc(O)c2ncccc12	none
CC1(C)CNc2cc(N)ccc2S1	Diaph inh CS 72.4
O=S(=O)(O)c1cccc2c(N=Nc3ccc(O)c4ncccc34)cccc12	UBC9 SUMO inh 90.4 (no result: Diaph inh CS, p97 inhibitor, G6PDH CS)
CC(C)N=c1scc(-c2ccco2)n1/N=C/c1ccc(O)c(O)c1	Diaph inh CS 59.2
Cc1c(Cl)cnc(NC(=O)COC(=O)c2ccncc2)c1Cl	none (no result: Diaph inh CS, p97 inhibitor, G6PDH CS, UBC9 SUMO inh)
Cc1ccc(C)c(NC(=O)CN(C)C(=O)C2CCN(C(=O)Nc3ccccc3)CC2)c1	none (no result: Diaph inh CS, p97 inhibitor, G6PDH CS, UBC9 SUMO inh)
O=C(Cc1ccccc1)N/N=C/c1cccnc1	none (no result: Diaph inh CS, p97 inhibitor, G6PDH CS)
COCCN=c1scc(-c2ccco2)n1/N=C/c1ccc(O)c(O)c1O	Diaph inh CS 79.7
O=C(c1cccs1)N1N=C(c2ccccc2)CC1c1ccccc1O (centres undefined)	UBC9 SUMO inh 65.9
Cc1nc2ccc(Cl)cc2nc(C)/c1=N\O	Diaph inh CS 58.2
Cc1ccc(C2=NN(C(=O)c3cccs3)C(c3ccccc3O)C2)cc1 (centres undefined)	none
O=C(N/N=C/c1cc(Cl)cc([N+](=O)[O-])c1O)c1cc(-c2ccccn2)nc2ccccc12	UBC9 SUMO inh 86.6 (no result: Diaph inh CS, G6PDH CS)
O=C(c1cccn2c(=O)c3cc(Cl)ccc3nc12)N1CCOCC1	UBC9 SUMO inh 52.2
COc1ccc(-c2noc(CCC(=O)NC3CCCCC3)n2)cc1	none (no result: Diaph inh CS, p97 inhibitor, G6PDH CS)
CC(=O)n1cc([C@@H]2C=C(C(=O)N3CCOCC3)O[C@H](OCCCCO)C2)c2ccccc21	none
Cc1cccc(/C=N/NC(=O)c2cc(Br)ccc2OCc2ccccc2)n1	none (no result: Diaph inh CS, p97 inhibitor, G6PDH CS)
O=c1[nH]c(=S)[nH]c2scc(-c3ccc(Br)cc3)c12	none (no result: Diaph inh CS, p97 inhibitor, G6PDH CS, UBC9 SUMO inh)
CN(C)NC(=S)Nc1ccc2nc(-c3ccccn3)c(-c3ccccn3)nc2c1	none
CC(=O)n1cc([C@H]2C=C(C(=O)N3CCN(Cc4ccc5c(c4)OCO5)CC3)O[C@@H](OCCCCO)C2)c2ccccc21	Diaph inh CS 56.5
O=C(c1cccn2c(=O)c3cc(Cl)ccc3nc12)N1CCN(Cc2ccc3c(c2)OCO3)CC1	none
CN(Cc1ccccc1)C(=O)c1ccc(S(=O)(=O)N(C)c2ccccc2)cc1	none (no result: Diaph inh CS, p97 inhibitor, G6PDH CS, UBC9 SUMO inh)
COC1=C/C(=C/c2c(N)n3nc(-c4ccc(C)cc4)sc3nc2=O)C=CC1=O	none
CCOC(=O)C1CCN(C(=O)c2ccc(CNS(=O)(=O)c3ccc(OC)cc3)cc2)CC1	none
CC(=O)N(C1=C(N2CCOCC2)C(=O)c2ccccc2C1=O)c1ccc(C(=O)O)cc1	none (no result: Diaph inh CS, G6PDH CS)
O=C(Cc1ccccc1)NC(Nc1cccc2ccccc12)C(Cl)(Cl)Cl (centres undefined)	Diaph inh CS 68.7
CCc1ccc2nc(NC(=O)Cn3cnc4ccccc4c3=O)sc2c1	UBC9 SUMO inh 50.3
CCO[C@@H]1OC(C(=O)N2CCN(Cc3ccc4c(c3)OCO4)CC2)=C[C@H](c2cn(C(C)=O)c3ccccc23)[C@H]1CCCO	Diaph inh CS 55.7
Cc1oc(-c2ccc(F)cc2)cc1-c1nn2c(-c3ccoc3C)nnc2s1	Diaph inh CS 57.5 (no result: p97 inhibitor)
O=C(/C(=N/N=C/c1ccc(O)c(O)c1)c1ccccc1)c1ccccc1	Diaph inh CS 51.3
COc1ccc(S(=O)(=O)N(C)CC(=O)NCCN2CCOCC2)cc1C	none (no result: Diaph inh CS, p97 inhibitor, G6PDH CS)
OCCCNC(=S)Nc1ccc2nc(-c3ccccn3)c(-c3ccccn3)nc2c1	Diaph inh CS 68.3, G6PDH CS 51.7
CC(C)C1=CC(=Nc2ccc(S(N)(=O)=O)cc2)C=C(C(C)C)C1=O	none (no result: Diaph inh CS, p97 inhibitor, G6PDH CS)
O=[N+]([O-])c1ccc(Sc2cccc[n+]2[O-])c2nonc12	UBC9 SUMO inh 66.5 (no result: Diaph inh CS, G6PDH CS)
S=C(Nc1ccc2nc(-c3ccccn3)c(-c3ccccn3)nc2c1)N1CCOCC1	Diaph inh CS 51.4, G6PDH CS 52.9
NC(=O)N/N=C/c1ccc2cccc(OCc3ccccc3)c2n1	UBC9 SUMO inh 57.5 (no result: Diaph inh CS, G6PDH CS)
CCOC(=O)CNC(=O)Cn1cnc2c(cnn2-c2ccc(C)cc2)c1=O	none (no result: Diaph inh CS, p97 inhibitor, G6PDH CS)
CCCCCc1ccc(C(=O)CCCC)c(=S)[nH]1	Diaph inh CS 57.1
O=C(Cc1ccccc1)N/N=C/c1ccc2cccc(O)c2n1	G6PDH CS 56.2
CCOc1ccc(S(=O)(=O)N(CC(=O)N/N=C/c2ccc(-c3ccc([N+](=O)[O-])cc3)o2)c2ccccc2)cc1	Diaph inh CS 61.7
Nc1c(C(=O)N/N=C/c2cccnc2)oc2nc(-c3ccccc3)cc(-c3ccco3)c12	p97 inhibitor 14.6 (no result: Diaph inh CS, G6PDH CS)
O=C(Cc1ccccc1)NC(Nc1ccccc1)C(Cl)(Cl)Cl (centres undefined)	none
Cc1ccc(S(=O)(=O)N2CCCCC2)cc1NC(=O)c1cnccn1	none (no result: Diaph inh CS, p97 inhibitor, G6PDH CS, UBC9 SUMO inh)
COc1cc(CN2CCN(Cc3ccc(C)cc3)C(CCO)C2)cc(OC)c1O (centres undefined)	G6PDH CS 58.4
O=C(NC(=S)Nc1ccc(N2CCN(C(=O)c3ccccc3)CC2)cc1)c1cccs1	none
COCCC(=O)N1CCC(n2nccc2NC(=O)c2ccccc2C)CC1	none (no result: Diaph inh CS, p97 inhibitor, G6PDH CS)
Cc1cccc(N2CCN(S(=O)(=O)c3ccc4c(c3)CCCN4C(=O)C3CCC3)CC2)c1C	none (no result: Diaph inh CS, p97 inhibitor, G6PDH CS)
CCN1C[C@@H]2[C@@H]3C(=O)N(C)C(=O)[C@@H]3[C@](Cc3ccccc3)(C(=O)OC)N2C1=NC1CCCCC1	none (no result: Diaph inh CS, p97 inhibitor, G6PDH CS, UBC9 SUMO inh)
O=P(c1ccccc1)(c1ccccc1)C(O)c1ccc(Br)cc1 (centres undefined)	none (no result: Diaph inh CS, p97 inhibitor, G6PDH CS)
CCOC1=C/C(=C/c2c(N)n3nc(-c4ccccc4)sc3nc2=O)C=CC1=O	Diaph inh CS 69.4

High-throughput results deposited in PubChem by several laboratories.
